Assay results published in ChEMBL document CHEMBL4229344 (Eur J Med Chem, 2018).
Calls of active or inactive are those of the source. No cut-off for these calls is given here.

Key:
EOL1 [1] = experiment: Induction of apoptosis in human EOL-1 cells assessed as cleaved PARP expression level at 3 to 100 nM after 24 hrs by Western blot analysis; format: functional, cell-based
Summary of the method: (§1)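 Cells exposed to compound or DMSO for the stated periods, then lysed and immunoblotted for PARP and caspase-3 cleavage, with β-actin as loading control. NCI-H1703 stimulation used PDGF AA at 100 ng/mL.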

[2] = target: Phosphatidylinositol 4,5-bisphosphate 3-kinase catalytic subunit delta isoform (Homo sapiens) (UniProt O00329); experiment: Binding affinity to wild-type human partial length PIK3CD (R108 to Q1044 residues) expressed in mammalian expression system assessed as residual binding level at 1 uM by Kinomescan method relative to control
[3] = target: Cyclin-dependent kinase-like 2 (Homo sapiens) (UniProt Q92772); experiment: Binding affinity to wild-type human partial length CDKL2 (M1 to D327 residues) expressed in bacterial expression system assessed as residual binding level at 1 uM by Kinomescan method relative to control
[4] = target: Fibroblast growth factor receptor 2 (Homo sapiens) (UniProt P21802); experiment: Binding affinity to wild-type human partial length FGFR2 (D457 to E769 residues) expressed in bacterial expression system assessed as residual binding level at 1 uM by Kinomescan method relative to control
Summary of the method: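 Kinome-wide competition binding screen against a panel of 468 purified kinases/mutants, with the test compound at a single concentration of 1 μM. Read-out is the relative binding activity of each kinase in the presence of compound.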

[5] = Half life in Sprague-Dawley rat at 1 mg/kg, iv; format: ADME, organism-based; settings: in vivo
[6] = target: Mitogen-activated protein kinase kinase kinase 12 (DLK/MAP3K12) (Homo sapiens) (UniProt Q12852); experiment: Binding affinity to wild-type human full length DLK (M1 to P859 residues) expressed in mammalian expression system assessed as residual binding level at 1 uM by Kinomescan method relative to control
[7] = target: Tyrosine-protein kinase receptor Tie-1 (Homo sapiens) (UniProt P35590); experiment: Binding affinity to wild-type human partial length TIE1 (T819 to A1138 residues) expressed in bacterial expression system assessed as residual binding level at 1 uM by Kinomescan method relative to control
[8] = target: Myosin-IIIb (Homo sapiens) (UniProt Q8WXR4); experiment: Binding affinity to wild-type human partial length MYO3B (M1 to D357 residues) expressed in bacterial expression system assessed as residual binding level at 1 uM by Kinomescan method relative to control
[9] = target: Serine/threonine-protein kinase tousled-like 2 (Homo sapiens) (UniProt Q86UE8); experiment: Binding affinity to wild-type human partial length TLK2 (E424 to N749 residues) expressed in bacterial expression system assessed as residual binding level at 1 uM by Kinomescan method relative to control
[10] = target: Non-receptor tyrosine-protein kinase TNK1 (Homo sapiens) (UniProt Q13470); experiment: Binding affinity to wild-type human full length TNK1 (M1 to P661 residues) expressed in bacterial expression system assessed as residual binding level at 1 uM by Kinomescan method relative to control
Summary of the method: (§2)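 KINOMEscan competition binding against 468 purified kinases/mutants, test compound at 1 µM; residual binding relative to control.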

[11] = target: Casein kinase II subunit alpha' (Homo sapiens) (UniProt P19784); experiment: Binding affinity to wild-type human full length CSNK2A2 (M1 to R350 residues) expressed in mammalian expression system assessed as residual binding level at 1 uM by Kinomescan method relative to control
Summary of the method: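 Single-concentration (1 μM) competition-binding screen run by KINOMEscan against a panel of 468 purified kinases and mutants. The read-out is the relative binding activity of the test compound to each kinase.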

[12] = target: Mitogen-activated protein kinase 13 (Homo sapiens) (UniProt O15264); experiment: Binding affinity to wild-type human full length p38-delta (M1 to L365 residues) expressed in bacterial expression system assessed as residual binding level at 1 uM by Kinomescan method relative to control; summary of the method: as §2
NCI-H1703 = experiment: Induction of apoptosis in human NCI-H1703 cells assessed as cleaved caspase3 expression level after 72 hrs in presence of PDGF-AA by Western blot analysis; format: functional, cell-based; summary of the method: as §1
[13] = target: Vascular endothelial growth factor receptor 2 (Homo sapiens) (UniProt P35968)
[14] = target: Mitogen-activated protein kinase 11 (Homo sapiens) (UniProt Q15759); experiment: Binding affinity to wild-type human full length p38-beta (M1 to Q364 residues) expressed in bacterial expression system assessed as residual binding level at 1 uM by Kinomescan method relative to control
Summary of the method: (§3)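 Single-concentration KINOMEscan (DiscoverX) binding screen at 1 μM against a panel of 468 purified kinases and mutants. The read-out is binding relative to control.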

EOL1 [15] = experiment: Antitumor activity against human EOL-1 cells xenografted in nu/nu mouse assessed as tumor growth inhibition at 50 mg/kg/day, ip; format: functional; settings: read-out: TGI
Summary of the method: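 Female nu/nu mice (6 weeks) given subcutaneous right-flank injection of 5 million EOL-1 cells in PBS/Matrigel 1:1. At 200–400 mm3 tumors, randomized to groups of 6 and dosed daily i.p. for 14 days at 25, 50 or 100 mg/kg/d in 0.5% methylcellulose/0.4% Tween80. Tumor volume = W²×L/2, measured daily.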

[16] = target: Serine/threonine-protein kinase WNK3 (Homo sapiens) (UniProt Q9BYP7); experiment: Binding affinity to wild-type human partial length WNK3 (M1 to D434 residues) expressed in mammalian expression system assessed as residual binding level at 1 uM by Kinomescan method relative to control
[17] = target: Serine/threonine-protein kinase 4 (Homo sapiens) (UniProt Q13043); experiment: Binding affinity to wild-type human full length MST1 (M1 to F487 residues) expressed in bacterial expression system assessed as residual binding level at 1 uM by Kinomescan method relative to control; summary of the method: as §2
[18] = AUC (0 to t) in Sprague-Dawley rat at 1 mg/kg, iv; format: ADME, organism-based; settings: in vivo
Summary of the method: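 Male Sprague-Dawley rats (6–8 weeks) fasted overnight, dosed IV or orally; compound dissolved in 5% DMSO/40% PEG400/55% saline (dosing solution 1 mg/mL). Blood (~0.2 mL) from jugular vein into heparin; IV sampling 1 min–8 h, oral 5 min–24 h. Plasma separated by centrifugation at 2–8 °C, stored at −80 °C until analysis.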

[19] = tested on: Proto-oncogene tyrosine-protein kinase receptor Ret (Homo sapiens), P07949 [V804M]; experiment: Binding affinity to human partial length RET V804M mutant (E713 to D1014 residues) expressed in bacterial expression system assessed as residual binding level at 1 uM by Kinomescan method relative to control
Summary of the method: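 Kinome-wide single-concentration binding screen (KINOMEscan) at 1 μM against a panel of 468 purified kinases and mutants. Read-out is relative binding of each kinase compared with control. Selectivity across the panel was summarised as an S(10) score.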

[20] = target: Bone morphogenetic protein receptor type-1A (Homo sapiens) (UniProt P36894); experiment: Binding affinity to wild-type human partial length BMPR1A (Q214 to I532 residues) expressed in bacterial expression system assessed as residual binding level at 1 uM by Kinomescan method relative to control; summary of the method: as §3

For Cc1ccc(NC(=O)c2ccc(CN(CCN(C)C)C(=O)c3cccnc3)cc2)cc1Nc1nccc(-c2cccnc2)n1, the Activity (EOL1 [1]) was “Active”, the Activity [2] was 100% and the Activity [3] was 95%. It also gave an Activity [4] of 80%, a half-life [5] of 2.05 h and an Activity [6] of 93%. For the same compound, the Activity [7] was 93%, the Activity [8] was 97% and the Activity [9] was 95%. It also gave an Activity [10] of 87%, an Activity [11] of 88% and an Activity [12] of 79%. The Activity (NCI-H1703) was “Active”, the GI50 [13] was over 10 µM and the Activity [14] was 100%. It also gave an inhibition in vivo at 50 mg/kg/day (EOL1 [15]) of 95.4%, an Activity [16] of 100% and an Activity [17] of 79%. For the same compound, the AUC(0-t) [18] was 528 ng·h/mL, the Activity [19] was 96% and the Activity [20] was 100%.
